Out of some 360,000 compounds screened, about 1,700 (0.47%) were called active.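 Rule for the calls: active = inhibition above its plate's cutoff, the mean of tested wells on that plate plus 3 SD (cut at about 29% in these data); inactive = the rest.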 Many of the other results were omitted from the sample, so actives are more common in it than they were.
The molecules below were run against Melanocortin receptor 4 (Homo sapiens) (UniProt P32245) (assay: blockers of MC4R Gs-cAMP response – cell-based, TR-FRET, antagonist arm of biased-ligand search, primary screen (AID 540295;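 note: 0% = Melanotan II alone and 100% = Melanotan II plus saturating MCL0020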)). Details: MC4R-expressing cells, MTII-stimulated cAMP, LANCE TR-FRET; at 6.5 µM; active compounds read high.
In short: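 Material: U2OS-MC4R stable cell line | Reagent: Melanotan II challenge after compound preincubation | Doses: One concentration, 6.5 µM nominal | Incubation: 30-min compound preincubation, 1-h Melanotan II challenge, 1-h detection, room temperature | Signal: TR-FRET cAMP assay | Replicates: One well per compound, no replicates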

Chain of Melanocortin receptor 4 (Homo sapiens) (P32245 whole entry, looked up): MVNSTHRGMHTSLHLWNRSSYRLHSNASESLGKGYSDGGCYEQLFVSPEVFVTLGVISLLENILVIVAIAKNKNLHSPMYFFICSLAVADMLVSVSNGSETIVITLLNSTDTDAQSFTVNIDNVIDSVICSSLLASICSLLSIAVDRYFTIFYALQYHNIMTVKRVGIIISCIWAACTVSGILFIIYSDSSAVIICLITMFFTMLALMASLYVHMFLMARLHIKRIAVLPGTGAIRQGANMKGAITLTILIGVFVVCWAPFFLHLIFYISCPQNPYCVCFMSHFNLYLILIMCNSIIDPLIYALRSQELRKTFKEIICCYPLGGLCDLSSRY

inhibition, inactive:
Cc1cc(=O)oc2c3c(cc(OCC(=O)NCc4ccccn4)c12)OC(C)(C)CC3 -0.73%, CN(c1ccccc1)S(=O)(=O)c1ccc(NC(=O)COc2ccccc2)cc1 -6.55%, COCC(=O)Nc1c(C(=O)N2CCCC2)oc2ccccc12 2.6%, C[C@H]([C@@H](O)[C@@H](O)[C@@H](C)C(C)(C)C)[C@H]1CC[C@H]2C3CC[C@H]4C[C@H](OS(=O)(=O)O)[C@@H](OS(=O)(=O)O)C[C@]4(C)[C@H]3CC[C@]12C (stereo partly specified) 9.52%, CCCNc1ncnc2sc(C)c(C)c12 -9.19%, Cn1c(SCc2c(F)cccc2Cl)nnc1-c1cnccn1 -3.89%, Cc1ccc([N+](=O)[O-])cc1S(=O)(=O)N1CCCN(C)CC1 -8.59%, CC1=NN(C(C)C)C(=O)C1 6.17%, COc1ccc2oc(N)nc2c1 -3.46%, CC1(C)C(=O)Nc2ccccc2N1C(=O)COC(=O)Cn1cnc2ccccc2c1=O 13.1%, CC(=O)Nc1ccc(S(=O)(=O)N2CCn3cccc3C2C)cc1 (stereo unspecified) 1.62%, COc1ccc(N)cc1NC(=O)CN1CCOCC1 -2.41%, Cc1cccc(C(=O)N2CCCC(Nc3ccc(C(C)C)cc3)C2)n1 (stereo unspecified) -4.44%, CC(C)=C(NC(=O)c1ccco1)C(=O)NCCc1nc2ccccc2[nH]1 2.22%, CN(C)S(=O)(=O)c1ccc(NC(=O)COC(=O)Cn2[nH]c(=O)c3ccccc3c2=O)cc1 9.38%, CC1(C(=O)N/N=C/c2cc3c(cc2Br)OCO3)CC1(Br)Br (stereo unspecified) 19.5%, COc1ccc(-c2ccc(CCC(=O)O)n2NC(=O)c2ccc(C(C)(C)C)cc2)cc1 11.2%, COC(=O)c1sc(NC(=O)COC(=O)C2CCC2)c(C(=O)OC)c1C 3.01%, COc1cccc(-c2cc(NC(C)=O)c3ncc(-c4cccc(C(C)=O)c4)n3c2)c1 8.07%, COc1cccc(NC(=O)Cn2c3ccccc3c3nc4n(c(=O)c32)CCS4)c1 19.8%, O=C(c1cnc(Cl)c(Cl)c1)N1CCN(S(=O)(=O)c2ccc(F)cc2)CC1 19.3%, CCc1nn(CCCC(=O)Nc2ccc(C)cc2C)c(=O)c2cc3occc3n12 -1.71%, COc1ccc(N2C(=O)CC(N3CCC(C(N)=O)CC3)C2=O)cc1 (stereo unspecified) 5.05%, Cc1ccc(S(=O)(=O)N(CC(=O)NCc2ccco2)c2ccccc2C)cc1 12.4%, Cc1ccc(NC(=O)Cn2c(=O)n(CCC(=O)NC3CCN(Cc4ccccc4)CC3)c(=O)c3ccccc32)cc1 8.52%, CCNC(=O)CCc1nc(-c2ccc(C(C)(C)C)cc2)no1 9.83%, C=C(C)Cn1c(N2CCCC2)nc2c1c(=O)[nH]c(=O)n2C -7.2%, O=C(Oc1ccc(-c2nnco2)cc1)c1ccc(F)c(S(=O)(=O)N2CCOCC2)c1 16.3%, NCCCNC(=S)NCCCN(Cc1ccc(Cl)cc1)c1ccc(Br)cn1 3.71%, O=C(OCC(=O)N1CCCC1)c1ccc(Cl)nc1 -3.4%, O=NN(CCCl)C(=O)NCCc1cccc[n+]1[O-] 7.72%, CCOC(=O)c1c(C)oc2cc(Sc3ccccc3)c(O)c(O)c12 6.42%, CCOC(=O)COc1nc(C)cc(C(F)(F)F)c1C#N -2.8%, COc1ccc(NS(=O)(=O)c2ccc(N3CCOCC3)c(NC(=O)/C=C/C(=O)O)c2)cc1 0.91%, COc1ccccc1-c1n[nH]c2c1[C@H](C)CC[C@H]2C(C)C 10%, COc1cc(NC(=O)c2cc(-c3ccc(F)cc3OC(C)C)n[nH]2)cc(OC)c1OC 19.5%, Cc1ccc(S(=O)(=O)N2CCC(C(=O)OCC(=O)N3CC(=O)Nc4ccccc43)CC2)cc1 20.2%, COc1ccc(Sc2ccc(NC(=O)c3cccc(Cl)c3)cc2C#N)cc1 5.3%, O=C(c1ccc(Cl)c(S(=O)(=O)N2CCCCCC2)c1)N1CCN(c2ccc(O)cc2)CC1 -1.58%, Cc1cc(=O)oc2c3c(cc(OCC(=O)NCC(O)c4ccccc4)c12)OC(C)(C)CC3 (stereo unspecified) 14.2%, CCN(CC)S(=O)(=O)c1ccc(Cl)c(C(=O)NCCN2CCOCC2)c1 -2.31%, O=C(NCC1CCCO1)c1ccc(S(=O)(=O)Nc2ccc(F)cc2)cc1 (stereo unspecified) 1.8%, Cc1cccc(CN2CCC(CNC(=O)Nc3ccc(F)c(Cl)c3)CC2)c1 1.8%, COc1ccc(C(=O)OCC(=O)NCC2CCCO2)cc1[N+](=O)[O-] (stereo unspecified) 1.35%, CCOCCCNC(=O)c1cc2c(=O)n3ccccc3nc2s1 -4.33%, O=C(COC(=O)CSc1ccccc1)Nc1ccc(F)cc1F 9.52%, CCCCC1N2CC3([N+](=O)[O-])CN1CC([N+](=O)[O-])(C2)C3(C)C (stereo unspecified) 1.22%, CCOc1ccc(-c2nc(N)ncc2-c2ccccc2OC)c(O)c1 -2.31%, O=C(Nc1ccc(S(=O)(=O)Nc2nccs2)cc1)c1cccc(S(=O)(=O)N2CCOCC2)c1 13.1%, Cc1ccc2c(cnn2C(=O)CCC(=O)NC2CCCC2)c1 -3.58%, CCc1nc2ccc(C(=O)N3CCC(O)(Cc4ccccc4)CC3)cn2c1N(C)C(=O)Cc1ccccc1 9.63%, CC(C)CC(=O)Nc1cc(C(F)(F)F)ccc1N1CCOCC1 8.93%, COc1cc(S(=O)(=O)Nc2ncn[nH]2)ccc1Cl 3.99%, CCc1nc2c(OCc3ccc(C(F)(F)F)cc3)cccn2c1N(C)C(=O)CC(C)C 6.64%, CN(C)/C(CN1CCCCC1)=C1\N=C(c2ccccc2)OC1=O 7.27%, COc1ccc(CCNC(=O)c2c(C)nn(-c3ccccc3)c2Cl)cc1 13.4%, O=C(CSc1nc2ccccc2c(=O)[nH]1)Nc1nc(-c2ccc(Br)cc2)cs1 10%, COc1ccnc(Oc2ccccc2)n1 0.1%, Cn1ccs/c1=N\S(=O)(=O)c1ccc(C(C)(C)C)cc1 8.67%, O=C(NCc1ccccc1)C1=C[C@@H](C2CCCCC2)C[C@@H](OCc2ccc(CO)cc2)O1 4.66%, CCC(=O)Nc1ccc(S(=O)(=O)NCC2CCCO2)cc1 (stereo unspecified) 6.76%, COc1ccc(OC)c(S(=O)(=O)n2c([N+](=O)[O-])cnc2C)c1 0.16%, COC(=O)c1ccc(COC(=O)c2cnc(Cl)c(Cl)c2)cc1 21.5%, CCCCCOc1ccc(/C=C/C(=O)NCCc2nc3ccccc3[nH]2)cc1OC 6.2%, Brc1ccc(CN2CC[C@H]3C=CCc4cccc(c43)C2)cc1 11.3%, O=C(O[C@@H]1[C@H](Cc2ccccc2)NS(=O)(=O)[C@H]2C[C@@H]3C=C[C@]12O3)c1ccccc1Br 12%, CC(OC(=O)C1CC(=O)N(Cc2ccccc2)C1)C(=O)Nc1ccccc1[N+](=O)[O-] (stereo unspecified) -5.04%, CC(C)Cc1nc(N2CCOCC2)c(C#N)c2c1CCC2 8.79%, COc1cccc(NC(=O)c2nn(-c3ccc(OC)cc3OC)c(=O)c3ccccc23)c1 -1.09%, CC(C)(C)C1CCC(OC(=O)CCC(=O)Nc2ccccc2)CC1 (stereo unspecified) 2.76%, O=C(Nc1ccccc1C(=O)N1CCCCCC1)c1ccccc1Cl 2.65%, Cn1cccc1C1(C(F)(F)F)NCCNC1=O (stereo unspecified) 1.67%

inhibition, active:
Cc1ccc(C(C(=O)NCC2CCCO2)N(C(=O)c2snc(C(N)=O)c2N)c2ccc(C(C)C)cc2)o1 (stereo unspecified) 29.1%, COc1ccc(Oc2c(Cl)cnn(-c3ccccc3)c2=O)cc1 54.6%, O=C(Nc1nccs1)c1cc(S(=O)(=O)N2CCOCC2)c(Cl)cc1Cl 35.1%, N#C/C=C1\Sc2ccccc2C(=O)N1CC(=O)N1CCN(S(=O)(=O)c2ccccc2)CC1 33.4%, O=C(Nc1ccc(F)c([N+](=O)[O-])c1)C1CC(=O)N(Cc2ccccc2)C1 (stereo unspecified) 35.5%, Cc1ccc(C)c(S(=O)(=O)N2CCN(CC(=O)Nc3ccc([N+](=O)[O-])cc3)CC2)c1 34.2%, CC(NS(=O)(=O)c1ccc(Br)cc1)C(=O)NCC1CCCO1 (stereo unspecified) 40.5%, O=C(c1ccc2c(c1)N(Cc1ccc(F)cc1)C(=O)c1ccccc1S2(=O)=O)N1CCN(c2ccccn2)CC1 30.5%, C#Cc1cc(N2CCN(C(=O)c3ccoc3)CC2)n2nc(-c3cccc(Cl)c3)cc2n1 32.1%, O=C(Nc1nnc(Cc2ccc(Cl)cc2)s1)c1cccnc1 33.8%, Cc1ccc(NC(=O)c2c(NC(=O)CCC(=O)O)sc3c2CCCCC3)cc1 32%, COc1ccccc1NC(=O)c1ccc2nc(N3C(=O)CCC3=O)sc2c1 35.1%, CC(C)(C)OC(=O)N1CCC(NC(=O)c2[nH]cnc2C(=O)N[C@@H](Cc2ccccc2)C(=O)OCc2ccccc2)CC1 35.5%, COc1ccc(N2C(=O)C3C(C2=O)C(C(=O)c2ccccc2)N2CCCC32)cc1 (stereo unspecified) 30.8%, Cc1ccc(S(=O)(=O)N(C)CC(=O)OCC(=O)N2CC(=O)Nc3ccccc32)cc1 33.9%, COc1ccccc1N(CC(=O)N/N=C(\C)c1ccccc1O)S(=O)(=O)c1ccc(C)cc1 33.9%, Cc1ccc(S(=O)(=O)CCC(=O)OCC(=O)N(C)Cc2ccccc2)cc1 33.6%, CCOc1ccc(Nc2nc(Cl)nc(N3CCN(c4ccc(OC)cc4)CC3)n2)cc1 29.1%, COc1ccccc1CC(=O)Nc1ccc(F)cc1F 28.9%

— PubChem BioAssay AID540295 (The Scripps Research Institute Molecular Screening Center, 2011)
